# Data published in article PMC9540525 (Cancer, 2022).
# Entries after “also recorded” stand apart in the source; their conditions may differ.
# Assay: Phase 1 study CC-90011-ST-001: safety, adverse events
# Assay type: in vivo, human
# Procedure, shortened: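 Treated population: all patients given at least one oral dose of test compound (once weekly, 28-day cycles; expansion 60 mg). Adverse events were graded by NCI CTCAE v4.03. Dose reductions were permitted in any cycle, including cycle 1. Treatment could be interrupted for up to 4 weeks, until toxicity returned to grade ≤1 or baseline.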
# [1] = dose escalation, n = 50, patients (%)
# [2] = dose expansion, NEN, n = 16, patients (%)
# [3] = dose expansion, R/R MZL, n = 3, patients (%)
# [4] = dose expansion, n = 19, patients (%)
compound,measurement,setting,value
COc1ccc(-c2c(-c3ccc(C#N)c(F)c3)nc(N3CCC(N)CC3)n(C)c2=O)cc1F [CC‐90011],TEAE any grade: Abdominal pain,[1],7 (14)
same,TEAE any grade: Acute kidney injury,[1],1 (2)
same,TEAE any grade: Anemia,[1],14 (28)
same,TEAE any grade: Arthralgia,[1],9 (18)
same,TEAE any grade: Back pain,[1],7 (14)
same,TEAE any grade: Bone pain,[1],1 (2)
same,TEAE any grade: Bronchitis,[1],2 (4)
same,TEAE any grade: Constipation,[1],11 (22)
same,TEAE any grade: Cough,[1],6 (12)
same,TEAE any grade: Decreased appetite,[1],10 (20)
same,TEAE any grade: Diarrhea,[1],10 (20)
same,TEAE any grade: Dizziness,[1],3 (6)
same,TEAE any grade: Dysgeusia,[1],3 (6)
same,TEAE any grade: Dyspnea,[1],5 (10)
same,TEAE any grade: Epistaxis,[1],2 (4)
same,TEAE any grade: Fatigue/asthenia,[1],24 (48)
same,TEAE any grade: Headache,[1],5 (10)
same,TEAE any grade: Hepatic pain,[1],1 (2)
same,TEAE any grade: Hypokalemia,[1],5 (10)
same,TEAE any grade: Increased ALT,[1],6 (12)
same,TEAE any grade: Increased AST,[1],6 (12)
same,TEAE any grade: Lipase increased,[1],2 (4)
same,TEAE any grade: Musculoskeletal pain,[1],1 (2)
same,TEAE any grade: Nausea,[1],11 (22)
same,TEAE any grade: Neutropenia,[1],6 (12)
same,TEAE any grade: Peripheral sensory neuropathy,[1],2 (4)
same,TEAE any grade: Pruritus,[1],3 (6)
same,TEAE any grade: Pyrexia,[1],10 (20)
same,TEAE any grade: Sciatica,[1],1 (2)
same,TEAE any grade: Thrombocytopenia,[1],23 (46)
same,TEAE any grade: Tumor pain,[1],5 (10)
same,TEAE any grade: Vomiting,[1],14 (28)
same,TEAE any grade: ≥1 event,[1],48 (96)
same,TEAE grade 3/4: Abdominal pain,[1],0 (0)
same,TEAE grade 3/4: Acute kidney injury,[1],0 (0)
same,TEAE grade 3/4: Anemia,[1],3 (6)
same,TEAE grade 3/4: Arthralgia,[1],0 (0)
same,TEAE grade 3/4: Back pain,[1],0 (0)
same,TEAE grade 3/4: Bone pain,[1],1 (2)
same,TEAE grade 3/4: Bronchitis,[1],0 (0)
same,TEAE grade 3/4: Constipation,[1],0 (0)
same,TEAE grade 3/4: Cough,[1],0 (0)
same,TEAE grade 3/4: Decreased appetite,[1],1 (2)
same,TEAE grade 3/4: Diarrhea,[1],1 (2)
same,TEAE grade 3/4: Dizziness,[1],0 (0)
same,TEAE grade 3/4: Dysgeusia,[1],0 (0)
same,TEAE grade 3/4: Dyspnea,[1],0 (0)
same,TEAE grade 3/4: Epistaxis,[1],0 (0)
same,TEAE grade 3/4: Fatigue/asthenia,[1],1 (2)
same,TEAE grade 3/4: Headache,[1],0 (0)
same,TEAE grade 3/4: Hepatic pain,[1],0 (0)
same,TEAE grade 3/4: Hypokalemia,[1],1 (2)
same,TEAE grade 3/4: Increased ALT,[1],2 (4)
same,TEAE grade 3/4: Increased AST,[1],1 (2)
same,TEAE grade 3/4: Lipase increased,[1],2 (4)
same,TEAE grade 3/4: Musculoskeletal pain,[1],0 (0)
same,TEAE grade 3/4: Nausea,[1],0 (0)
same,TEAE grade 3/4: Neutropenia,[1],4 (8)
same,TEAE grade 3/4: Peripheral sensory neuropathy,[1],0 (0)
same,TEAE grade 3/4: Pruritus,[1],0 (0)
same,TEAE grade 3/4: Pyrexia,[1],0 (0)
same,TEAE grade 3/4: Sciatica,[1],0 (0)
same,TEAE grade 3/4: Thrombocytopenia,[1],12 (24)
same,TEAE grade 3/4: Tumor pain,[1],1 (2)
same,TEAE grade 3/4: Vomiting,[1],0 (0)
same,TEAE grade 3/4: ≥1 event,[1],24 (48)
same,TEAE leading to treatment discontinuation,dose expansion,No patients; also recorded: none of the TEAEs
same,febrile neutropenia,dose expansion,no febrile neutropenia was observed
same,"anemia leading to a dose reduction, patients","dose expansion, 19 patients",5%
same,"hematologic events leading to a dose interruption, patients","dose expansion, 19 patients",47%
same,"neutropenia leading to a dose reduction, patients","dose expansion, 19 patients",5%
same,patients with at least one TEAE leading to a dose interruption,"dose expansion, 19 patients",58%
same,patients with at least one TEAE leading to a dose reduction,"dose expansion, 19 patients",26%
same,"thrombocytopenia leading to a dose reduction, patients","dose expansion, 19 patients",26%
same,TRAE grade 3/4: Thrombocytopenia,"dose expansion, NEN cohort, n=16",6 n (%)
same,TEAE any grade: Abdominal pain,[2],0 (0)
same,TEAE any grade: Acute kidney injury,[2],1 (6)
same,TEAE any grade: Anemia,[2],6 (38)
same,TEAE any grade: Arthralgia,[2],6 (38)
same,TEAE any grade: Back pain,[2],1 (6)
same,TEAE any grade: Bone pain,[2],2 (13)
same,TEAE any grade: Bronchitis,[2],2 (13)
same,TEAE any grade: Constipation,[2],5 (31)
same,TEAE any grade: Cough,[2],3 (19)
same,TEAE any grade: Decreased appetite,[2],3 (19)
same,TEAE any grade: Diarrhea,[2],5 (31)
same,TEAE any grade: Dizziness,[2],2 (13)
same,TEAE any grade: Dysgeusia,[2],4 (25)
same,TEAE any grade: Dyspnea,[2],2 (13)
same,TEAE any grade: Epistaxis,[2],3 (19)
same,TEAE any grade: Fatigue/asthenia,[2],9 (56)
same,TEAE any grade: Headache,[2],0 (0)
same,TEAE any grade: Hepatic pain,[2],2 (13)
same,TEAE any grade: Hypokalemia,[2],2 (13)
same,TEAE any grade: Increased ALT,[2],0 (0)
same,TEAE any grade: Increased AST,[2],1 (6)
same,TEAE any grade: Lipase increased,[2],2 (13)
same,TEAE any grade: Musculoskeletal pain,[2],1 (6)
same,TEAE any grade: Nausea,[2],5 (31)
same,TEAE any grade: Neutropenia,[2],3 (19)
same,TEAE any grade: Peripheral sensory neuropathy,[2],2 (13)
same,TEAE any grade: Pruritus,[2],2 (13)
same,TEAE any grade: Pyrexia,[2],0 (0)
same,TEAE any grade: Sciatica,[2],2 (13)
same,TEAE any grade: Tumor pain,[2],0 (0)
same,TEAE any grade: Vomiting,[2],2 (13)
same,TEAE grade 3/4: Abdominal pain,[2],0 (0)
same,TEAE grade 3/4: Acute kidney injury,[2],0 (0)
same,TEAE grade 3/4: Anemia,[2],1 (6)
same,TEAE grade 3/4: Arthralgia,[2],0 (0)
same,TEAE grade 3/4: Back pain,[2],0 (0)
same,TEAE grade 3/4: Bone pain,[2],0 (0)
same,TEAE grade 3/4: Bronchitis,[2],0 (0)
same,TEAE grade 3/4: Constipation,[2],0 (0)
same,TEAE grade 3/4: Cough,[2],0 (0)
same,TEAE grade 3/4: Decreased appetite,[2],0 (0)
same,TEAE grade 3/4: Diarrhea,[2],0 (0)
same,TEAE grade 3/4: Dizziness,[2],0 (0)
same,TEAE grade 3/4: Dysgeusia,[2],0 (0)
same,TEAE grade 3/4: Dyspnea,[2],0 (0)
same,TEAE grade 3/4: Epistaxis,[2],0 (0)
same,TEAE grade 3/4: Headache,[2],0 (0)
same,TEAE grade 3/4: Hepatic pain,[2],1 (6)
same,TEAE grade 3/4: Hypokalemia,[2],0 (0)
same,TEAE grade 3/4: Increased ALT,[2],0 (0)
same,TEAE grade 3/4: Increased AST,[2],0 (0)
same,TEAE grade 3/4: Lipase increased,[2],0 (0)
same,TEAE grade 3/4: Musculoskeletal pain,[2],0 (0)
same,TEAE grade 3/4: Nausea,[2],0 (0)
same,TEAE grade 3/4: Peripheral sensory neuropathy,[2],0 (0)
same,TEAE grade 3/4: Pruritus,[2],0 (0)
same,TEAE grade 3/4: Pyrexia,[2],0 (0)
same,TEAE grade 3/4: Sciatica,[2],0 (0)
same,TEAE grade 3/4: Tumor pain,[2],0 (0)
same,TEAE grade 3/4: Vomiting,[2],0 (0)
same,TEAE any grade: Abdominal pain,[3],0 (0)
same,TEAE any grade: Acute kidney injury,[3],1 (33)
same,TEAE any grade: Anemia,[3],1 (33)
same,TEAE any grade: Arthralgia,[3],0 (0)
same,TEAE any grade: Back pain,[3],0 (0)
same,TEAE any grade: Bone pain,[3],1 (33)
same,TEAE any grade: Bronchitis,[3],0 (0)
same,TEAE any grade: Constipation,[3],1 (33)
same,TEAE any grade: Cough,[3],1 (33)
same,TEAE any grade: Decreased appetite,[3],0 (0)
same,TEAE any grade: Diarrhea,[3],0 (0)
same,TEAE any grade: Dizziness,[3],0 (0)
same,TEAE any grade: Dysgeusia,[3],0 (0)
same,TEAE any grade: Dyspnea,[3],1 (33)
same,TEAE any grade: Epistaxis,[3],0 (0)
same,TEAE any grade: Headache,[3],0 (0)
same,TEAE any grade: Hepatic pain,[3],0 (0)
same,TEAE any grade: Hypokalemia,[3],0 (0)
same,TEAE any grade: Increased ALT,[3],0 (0)
same,TEAE any grade: Increased AST,[3],0 (0)
same,TEAE any grade: Lipase increased,[3],0 (0)
same,TEAE any grade: Musculoskeletal pain,[3],0 (0)
same,TEAE any grade: Nausea,[3],1 (33)
same,TEAE any grade: Neutropenia,[3],1 (33)
same,TEAE any grade: Peripheral sensory neuropathy,[3],0 (0)
same,TEAE any grade: Pruritus,[3],0 (0)
same,TEAE any grade: Pyrexia,[3],0 (0)
same,TEAE any grade: Sciatica,[3],0 (0)
same,TEAE any grade: Tumor pain,[3],1 (33)
same,TEAE any grade: Vomiting,[3],0 (0)
same,TEAE grade 3/4: Abdominal pain,[3],0 (0)
same,TEAE grade 3/4: Acute kidney injury,[3],0 (0)
same,TEAE grade 3/4: Anemia,[3],0 (0)
same,TEAE grade 3/4: Arthralgia,[3],0 (0)
same,TEAE grade 3/4: Back pain,[3],0 (0)
same,TEAE grade 3/4: Bone pain,[3],0 (0)
same,TEAE grade 3/4: Bronchitis,[3],0 (0)
same,TEAE grade 3/4: Constipation,[3],0 (0)
same,TEAE grade 3/4: Cough,[3],0 (0)
same,TEAE grade 3/4: Decreased appetite,[3],0 (0)
same,TEAE grade 3/4: Diarrhea,[3],0 (0)
same,TEAE grade 3/4: Dizziness,[3],0 (0)
same,TEAE grade 3/4: Dysgeusia,[3],0 (0)
same,TEAE grade 3/4: Dyspnea,[3],0 (0)
same,TEAE grade 3/4: Epistaxis,[3],0 (0)
same,TEAE grade 3/4: Fatigue/asthenia,[3],0 (0)
same,TEAE grade 3/4: Headache,[3],0 (0)
same,TEAE grade 3/4: Hepatic pain,[3],0 (0)
same,TEAE grade 3/4: Hypokalemia,[3],0 (0)
same,TEAE grade 3/4: Increased ALT,[3],0 (0)
same,TEAE grade 3/4: Increased AST,[3],0 (0)
same,TEAE grade 3/4: Lipase increased,[3],0 (0)
same,TEAE grade 3/4: Musculoskeletal pain,[3],0 (0)
same,TEAE grade 3/4: Nausea,[3],0 (0)
same,TEAE grade 3/4: Peripheral sensory neuropathy,[3],0 (0)
same,TEAE grade 3/4: Pruritus,[3],0 (0)
same,TEAE grade 3/4: Pyrexia,[3],0 (0)
same,TEAE grade 3/4: Sciatica,[3],0 (0)
same,TEAE grade 3/4: Thrombocytopenia,[3],0 (0)
same,TEAE grade 3/4: Tumor pain,[3],0 (0)
same,TEAE grade 3/4: Vomiting,[3],0 (0)
same,TEAE any grade: ≥1 event,[4],19 (100)
same,TEAE grade 3/4: ≥1 event,[4],13 (68)
same,Serious TEAE: Anemia,"dose expansion, n=19",1 n (%)
same,Serious TEAE: Biliary tract infection,"dose expansion, n=19",1 n (%)
same,Serious TEAE: Chest pain,"dose expansion, n=19",1 n (%)
same,Serious TEAE: Fatigue,"dose expansion, n=19",1 n (%)
same,Serious TEAE: General health deterioration,"dose expansion, n=19",1 n (%)
same,Serious TEAE: Hepatic hemorrhage,"dose expansion, n=19",1 n (%)
same,Serious TEAE: Hepatic pain,"dose expansion, n=19",1 n (%)
same,Serious TEAE: Oxygen saturation decreased,"dose expansion, n=19",1 n (%)
same,Serious TEAE: Pulmonary hemorrhage,"dose expansion, n=19",1 n (%)
same,Serious TEAE: Respiratory failure,"dose expansion, n=19",1 n (%)
same,Serious TEAE: Thrombocytopenia,"dose expansion, n=19",1 n (%)
same,Serious TEAE: Upper respiratory tract infection,"dose expansion, n=19",1 n (%)
same,TEAE with an outcome of death,"dose expansion, upper respiratory tract infection, not considered treatment-related",One patient
same,new safety concerns or late toxicities with longer follow-up,follow-up of approximately 5 years and >4 years of treatment,No new safety concerns or late toxicities were identified
